# PREPL inhibitor = human PREPL enzyme inhibition; Q4J6C6; recombinant PREPL, fluorescence polarization activity-based probe; inhibition, % at 5.96 µM; 320,000 tested, 0.68% active; AID 2751; in the data active = inhibition above about 43%;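 also: 0% = enzyme with DMSO and 100% = wells lacking enzyme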
# Rin1 Abl inh = human Rin1-Abl interaction inhibition; P00519+Q13671; TR-FRET Rin1/Abl binding, biochemical; inhibition, % at 7.35 µM; 360,000 tested, 0.4% active; AID 588664; in the data active = inhibition above about 5%, passing the limit was not always enough
# UBC9 SUMO inh = inhibitors of human SUMOylation (UBC9) | 290,000 tested, 0.36% active | P63279 | inhibition, % at 35 µM | AID 2006 | HTRF SUMOylation assay, SAE1/SAE2 + UBC9, in vitro; in the data active = inhibition above about 50%, passing the limit was not always enough
# Target sequence (P63279 whole entry, looked up): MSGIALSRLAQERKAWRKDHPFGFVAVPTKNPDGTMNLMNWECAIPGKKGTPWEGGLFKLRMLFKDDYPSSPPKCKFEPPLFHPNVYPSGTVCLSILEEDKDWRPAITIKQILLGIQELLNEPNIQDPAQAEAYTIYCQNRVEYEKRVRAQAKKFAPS
# ALR H2O2 inh = inhibitors of human sulfhydryl oxidase ALR | inhibition, % (test concentration not listed) | 290,000 tested, 3.8% active | purified ALR, DTT oxidation, H2O2 HRP-luminol luminescence | P55789;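 active = mean replicate inhibition above about 79%, with every replicate also reaching it, limit read from the data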
# Target sequence (P55789 whole entry, looked up): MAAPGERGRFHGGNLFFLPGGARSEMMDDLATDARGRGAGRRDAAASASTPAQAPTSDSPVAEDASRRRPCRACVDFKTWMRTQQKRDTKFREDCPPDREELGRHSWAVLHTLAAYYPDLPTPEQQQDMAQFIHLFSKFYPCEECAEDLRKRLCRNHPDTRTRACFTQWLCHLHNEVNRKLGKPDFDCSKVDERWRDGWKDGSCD
# RBBP9 inhibitor = human RBBP9 hydrolase inhibition. O75884. recombinant RBBP9, FP-Rh probe fluorescence polarization. inhibition, % at 7.94 µM. 220,000 tested, 0.2% active;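 active = inhibition above the campaign mean of all tested compounds plus 3 SD, cut at about 14% in these data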;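 also: plate controls were DMSO wells with RBBP9 for no effect and wells lacking RBBP9 protein for full effect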
#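 System: RBBP9 protein | Quantity: 2.5 µM RBBP9 dispensing solution, before mixing | Reagent: FP-Rh probe, 375 nM dispensing solution | Timing: Enzyme-compound preincubation 30 min, then probe labeling 45 min, 25 °C | Measured by: Fluorescence polarization | Read-out: % inhibition | Replication: One well per compound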
# UBC13 polyUb = inhibitors of human UBC13 polyubiquitin chain formation; TR-FRET; P61088; 330,000 tested, 0.47% active; AID 485273; inhibition, % at 20 µM; in the data active = inhibition above about 45%, passing the limit was not always enough
# Target sequence (P61088 whole entry, looked up): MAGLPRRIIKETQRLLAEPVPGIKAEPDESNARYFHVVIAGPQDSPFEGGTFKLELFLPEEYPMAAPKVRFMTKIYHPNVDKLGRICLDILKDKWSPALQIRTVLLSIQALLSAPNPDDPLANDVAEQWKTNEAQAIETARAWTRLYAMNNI
# An asterisk follows results filed as active; i = inactive; . = not tested or not shown. Rows were chosen to be rich in hits. Some 4.3% of all compounds tested hit in one or more screens of this group.
SMILES,PREPL inhibitor,Rin1 Abl inh,UBC9 SUMO inh,ALR H2O2 inh,RBBP9 inhibitor,UBC13 polyUb
CCc1cc(C(=O)N/N=C/c2ccc(O)cc2O)c2ccccc2n1,6.9,-4.2,8.7,83.3*,.,-13.6
CC(=O)c1c(N2CCOCC2)nc2ccc(Br)cc2c1-c1ccccc1,11.4,1.2,-14.9,.,-3.0,2.0
CC1(C)CC(=O)C(C(N)=NC(=O)c2ccc([N+](=O)[O-])cc2)=C(O)C1,3.5,1.8,-18.9,89.3*,-2.7,-4.6
Cc1nn(C)c(Nc2ccc(Br)cc2)c1Br,-6.5,3.9,-0.2,92.6*,-2.3,7.3
Oc1ccc(/C=C/c2cnccn2)cc1,2.6,-4.9,21.6,82.6*,1.7,-12.5
COc1ccc(SC[C@H](C)CN2CC[C@H](C(C)(C)C)CCC2=O)cc1,21.7,-0.2,.,98.5*,.,3.5
Cc1[nH]c2ccccc2c1N=Nc1cc(C(=O)O)cc(C(=O)O)c1,-6.1,2.5,-19.6,59.0,-8.7,-16.0
COCC(C)NC(=O)c1cc(-c2ccc(O)cc2)on1 (stereo unspecified),14.7,0.9,-3.1,99.2*,-1.2,-4.8
Cc1ccc(C)c(S(=O)(=O)N/N=C/c2ccc(N(C)C)cc2)c1,5.2,-1.2,-2.4,98.9*,-5.5,-4.8
O=C(NCCCN1CCOCC1)c1ccccc1N1C(=O)[C@@H]2Cc3c([nH]c4ccccc34)C(c3ccc(F)cc3)N2C1=O (stereo partly specified),1.9,2.0,4.9,22.2,.,5.0
Cc1cccc(-c2n[nH]c(=S)n2C)c1,7.8,3.7,4.5,5.2,-9.0,-8.2
O=C1CSC(c2ccccc2)N1c1cccnc1 (stereo unspecified),19.0,1.6,14.4,93.1*,-7.4,-1.5
Cc1c(NC(=O)COC(=O)COc2ccc(Nc3ccccc3)cc2)c(=O)n(-c2ccccc2)n1C,27.0,-0.5,-4.6,99.3*,-3.0,-7.9
N#Cc1c(/N=C/c2ccc(Br)s2)sc2c1CCC2,.,1.9,41.0,.,-9.1,.
O=C(CCC1CCCN(C(=O)c2ccc3cc[nH]c3c2)C1)NCc1ccc(F)c(F)c1 (stereo unspecified),-8.5,1.8,-1.4,-18.6,0.8,2.7
S=C(NCCCN1CCOCC1)Nc1ccc(Nc2ccccc2)cc1,24.4,4.3,0.7,99.3*,-7.3,-8.8
O=C(/C=C/c1cccc(Cl)c1)OCc1cn2cc(Cl)ccc2n1,-29.4,-1.4,6.8,-3.7,-7.4,4.1
Cc1ccc(NC(=O)CSc2nnc(C)c(=O)[nH]2)cc1C,-5.0,1.6,8.9,95.1*,-4.7,-12.7
O=C1CCCN1CCCNC(=S)Nc1ccccc1,7.7,0.8,6.6,1.1,1.2,0.0
c1ccc(Cn2nnnc2C(c2cccnc2)N2CCN(c3ccccc3)CC2)cc1 (stereo unspecified),1.9,-1.2,9.7,98.1*,-7.3,-12.0
S=C(NCCCN1CCOCC1)Nc1ccc(-c2nc3ccccc3[nH]2)cc1,0.6,-1.3,-2.4,98.0*,-8.9,20.8
CCC(CC)C(=O)N(C)c1c(C)nc2c(OCc3ccc(OC(F)F)cc3)cccn12,.,-0.5,.,.,.,.
Cn1c(=O)c2cc(NC(=O)OCCF)ccc2n1Cc1cccc(C(F)(F)F)c1,.,1.5,.,.,.,.
Clc1ccc(-n2nnc(-c3ncc[nH]3)n2)cc1Cl,0.1,-0.2,.,-1.3,.,-16.2
O=C(NCCN1CCOCC1)c1cc(Cl)ccc1Cl,.,0.3,-1.3,-11.4,.,4.2
SMILES,PREPL inhibitor,Rin1 Abl inh,UBC9 SUMO inh,ALR H2O2 inh,RBBP9 inhibitor,UBC13 polyUb
O=C(CSc1ccc2c(c1)OCCO2)Nc1cccnc1,-9.0,-0.5,22.9,98.7*,4.3,3.9
O=C(O)c1cccc2c1-c1ccccc1/C2=N\Nc1ccccc1,17.0,0.3,4.7,99.1*,.,-8.3
CC(Nc1ccccc1)c1cc(Cl)ccc1O (stereo unspecified),4.9,-2.8,-11.4,98.9*,-2.0,3.4
CCOC(=O)c1ccc(S(=O)(=O)N2CCN(C3CC(=O)N(c4ccc(OC)cc4)C3=O)CC2)cc1 (stereo unspecified),.,-2.5,.,.,.,.
Cc1cc(C)cc(-n2c3ccc(NC(=S)NC4CCCCC4)cc3c(=O)n2C)c1,.,0.3,.,.,.,.
O=C(Nc1ccccc1)Nc1ccno1,7.4,-3.6,57.3*,3.6,-4.7,-0.1
Cc1ccc2[nH]cc(/C=C/c3cc[n+](C)cc3)c2c1,.,-130.3,26.1,98.3*,.,-492.4
Cc1ccc(S(=O)(=O)NN2C(=O)/C(=C/c3cccnc3)SC2=S)cc1,8.6,-1.4,25.1,96.1*,.,-2.0
Cc1ccc(C(=O)Nc2nc3nc(-c4ccccc4)cc(=O)n3[nH]2)cc1,2.3,0.1,9.7,91.7*,-11.5,6.8
O=C(NCCO)c1ccc(Cl)c(Cl)c1,0.3,-0.2,12.4,1.0,-6.5,-6.7
COC(=O)c1ccc(NC(=O)CSc2nnc(-c3cccnc3)o2)cc1,-3.3,-0.1,.,99.3*,.,-1.7
O=C(NS(=O)(=O)Nc1ccc(Br)cn1)c1c[nH]c2ccccc12,1.5,0.3,5.0,-8.8,.,3.7
Cc1ccnc(Nc2nc(-c3ccc(O)cc3O)cs2)c1,23.7,1.6,9.3,99.1*,.,21.9
CCOC(=O)c1c(CSc2ccc(CC)cc2)oc2ccc(O)c(CN(C)C)c12,16.7,0.3,2.9,-3.5,.,43.0
O=[N+]([O-])C(=C1Nc2ccccc2N1)/C(Cl)=C(/Cl)Br,-1.4,3.3,-7.1,88.9*,-6.6,-6.0
CC1(Cc2ccc(C(F)(F)F)o2)C(=O)Nc2ccc(-c3cccc(C(F)(F)F)c3)cc21 (stereo unspecified),.,-1.4,.,.,.,.
CCOc1ccc(OCCC(=O)OCC(=O)Nc2ccc(Cl)cn2)cc1,2.4,0.5,.,.,.,-1.3
O=c1cc(-c2ccccc2)[nH]c2[nH]n(-c3ccccc3)c(=O)c12,10.0,-2.8,-32.0,98.9*,-0.6,0.3
OC1CCN(C(=S)Nc2ccc(Nc3ccccc3)cc2)CC1,15.2,0.0,-0.5,99.1*,-4.5,1.4
CC(C)(C)[C@@H]1C=C(C(=O)N2CCN(Cc3ccccc3)CC2)O[C@H](OCc2ccc(CO)cc2)C1,26.5,4.8,16.8,.,-1.2,7.4
Nc1nc(-c2ccccc2)c(N=Nc2cccc3ccccc23)s1,15.3,1.0,-12.0,-12.4,1.2,-80.6
O=C(C(c1ccccc1)C(O)c1ccccc1)N1CCOCC1 (stereo unspecified),.,0.9,.,.,.,.
COc1ccccc1NC(=O)CSCc1cc(=O)n2ccsc2n1,15.1,0.8,17.4,1.1,.,-6.4
CCOc1cc(/C=C2/NC(=O)N(Cc3ccccc3F)C2=O)ccc1O,16.5,-2.9,-10.9,66.7,-6.3,-5.3
COc1cnc(-c2ccccn2)nc1Oc1ccc(Cl)c2ccccc12,31.4,-1.9,-16.2,-31.4,-3.7,13.9
